This sample holds only a part of the variants without activity.

The chains are these.
B1: tRNA (parent)
chain: GUUCCGUUGGCGUAAUGGUAACGCGUCUCCCUCCUAAGGAGAAGACUGCGGGUUCGAGUCCCGUACGGAACG

Variants of B1 are the subject of the series. Put plainly: yeast fitness relative to wild type (ratio to wild type); higher = fitter; tRNA-Arg(CCU), competitive growth, 37 C, YPD. In short, it runs like this: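 The tRNA-Arg(CCU) gene variants were made by chemical synthesis with a 3% per-site mutation rate at 69 sites and inserted at the native genomic locus of Saccharomyces cerevisiae. After pooling, the strains were competed in YPD at 37°C for 24 hours in six parallel replicates. Gene amplicons from the start population and each end population were read by 100-nucleotide paired-end sequencing, and Darwinian fitness relative to wild type was taken from genotype frequency changes. Genotypes needed ≥ 100 starting reads, and estimates < 0.5 were set to 0.5.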
Take A15G C24G C66G: the yeast fitness is at most 0.5.
In the case of A15G A45C C61U it was 0.574; in that of A15G C27A G44A C62U A65U, at most 0.5.
In the case of A15G C24G C29U C34G U35C C49U C62U it was at most 0.5; in that of A15C G52A A70U, at most 0.5; in that of A15G C27A C31A A57C, at most 0.5.
The figure for A15C G50C U53A C66A is at most 0.5.
Take A15G A21C C33G A43U: the yeast fitness worked out at 0.57.
Consider A15C U54A C61U A70U, for which the yeast fitness amounted to 0.645.
In the case of A15G A36U C61U it was at most 0.5.
On to A15C C24G A40U G44A, for which the yeast fitness is at most 0.5.
In the case of A15C C49A G68C it was at most 0.5.
The figure for A15G A37U C62A is at most 0.5; for A15G A37G G56C it is at most 0.5; for A15G A43C C61A it is at most 0.5.
As to A15C G56A A57C, the yeast fitness was at most 0.5.
The figure for A15C U35C is 0.578; for A15C G17A U28A A65U it is 0.752; for A15C C46U C60U it is 0.58.
In the case of A15G A20C A21C G23A G52U it was at most 0.5.
As to A15C C49U A69G, the yeast fitness was at most 0.5.
In the case of A15C C24G A45G C55U it was at most 0.5; in that of A15C C60A C62U, at most 0.5.
The figure for A15G C27G C55U is at most 0.5.
The figure for A15G C29A A57C is at most 0.5; for A15G C22U G68C it is at most 0.5; for A15C G23C G41A it is at most 0.5.
A15C G48C G68U: the yeast fitness was 0.548.
In the case of A15C G58A C61A it was at most 0.5.
The figure for A15G A20G C27U is 0.732; for A15G A36G A43G A57U it is at most 0.5; for A15C U53A it is 0.578.
In the case of A15C C33U C61G it was at most 0.5; in that of A15C C60G, 0.612; in that of A15C G23A C24G C46G C55G, at most 0.5.
Regarding A15C G17A G68A, the yeast fitness was at most 0.5.
The figure for A15C G41C A45C is at most 0.5; for A15G C24G U26A G52A G68C it is 0.717.
In the case of A15C G25A U26C A69U it was at most 0.5.
With A15C U26A C31G U32A, the yeast fitness was at most 0.5.
As for A15G A43G U53G G63A, the yeast fitness is at most 0.5.
For the variant A15C C30U, the yeast fitness is 0.572.
The figure for A15C C30G is 0.541; for A15G A69U it is 1.04; for A15G A69G it is 1.05.
The figure for A15G C22U A36U C60A is 0.589; for A15G A37G C66U G67A it is at most 0.5.
For the variant A15C U26A A40C, the yeast fitness was 0.63.
In the case of A15G C27U C29U A37C C60U A69C it was at most 0.5; in that of A15G A37G A70C, 0.664.
For the variant A15G C24G C29U C34G U35C C46G A65G, the yeast fitness was at most 0.5.
In the case of A15C C24U U28A C29G G52A it was 0.501.
The figure for A15C G48C C66A is at most 0.5.
The figure for A15G C27U C62G is 0.627.
With A15C C30G C66G A69U, the yeast fitness is at most 0.5.
Regarding A15C U28C A43U, the yeast fitness is at most 0.5.
The figure for A15C G25C G52A A57C C60G is at most 0.5; for A15G A40U G48C C60G it is at most 0.5.
In the case of A15C G18A U35C it was at most 0.5; in that of A15C G41C C46A, at most 0.5.
In the case of A15C C46U C49U G50A it was at most 0.5; in that of A15C U28A C34G A43U, 0.564; in that of A15G A40U A45G, 0.585.
For the variant A15G A36U C61U A65U, the yeast fitness is at most 0.5.
In the case of A15C G17C C31A U32C G44C it was at most 0.5; in that of A15C U35C A37U C66U, at most 0.5; in that of A15C C24A U59C C62U, at most 0.5.
In the case of A15C C31U A45U G51C it was at most 0.5.
The figure for A15G A21G C55G is at most 0.5.
For A15C C55G A57C, the yeast fitness is at most 0.5.
In the case of A15G A20G C27U C33U A37U G38C C60U C62A G63U it was 0.684.
In the case of A15C C60U A69G it was at most 0.5.
In the case of A15C U28C G48C G50U it was at most 0.5; in that of A15C U16A A21G U26A C30U C61A, 0.692.
Consider A15C C29G G44C A45U U47A A70C, for which the yeast fitness was at most 0.5.
In the case of A15C G25A C61U it was 0.664; in that of A15C C46A G56C A70G, at most 0.5; in that of A15G C27A C49U C55G, at most 0.5.
For the variant A15G A70U, the yeast fitness worked out at 1.03.
As to A15C U28C C61G, the yeast fitness is at most 0.5.
For the variant A15G A20G C27A A40G A45C C55U, the yeast fitness is at most 0.5.
Turning to A15G A36C C46A A65G, the yeast fitness was at most 0.5.
The figure for A15C G23C A65G is at most 0.5; for A15C C34G C49G U54C C66G G68C it is at most 0.5.
The figure for A15G C29A G39A C46U is at most 0.5; for A15G A21U A45G C62G it is 0.506; for A15G A21G C34U G44A C61A A70C it is at most 0.5.
The figure for A15G C24G C29U C34G U35C C46G is 0.618; for A15C C31G C49U U64C G67A it is at most 0.5; for A15C C27A U32G C60G it is at most 0.5.
For A15C G56C, the yeast fitness worked out at 0.685.
In the case of A15G A20U C29G A43G A70U it was at most 0.5.
In the case of A15C C27G C61G, the yeast fitness came out at 0.781.
The figure for A15C U26G U28C A37G G41A C49G is 0.59.
The figure for A15G A21U is 0.989; for A15G C22G A36U A40G A69U it is at most 0.5; for A15C U19A C24G C34G C46U U54C C61A A70U it is at most 0.5.
The figure for A15C U26A G50C is at most 0.5.
As to A15C U47G, the yeast fitness is 0.663.
For A15G C29A C34G U59A C62U, the yeast fitness is at most 0.5.
In the case of A15G A21C C49U it was at most 0.5; in that of A15C U16C C31G A69U, at most 0.5.
In the case of A15G C29A G58A it was 0.57; in that of A15C C24G, 0.557.
The figure for A15G A20U G48A is 0.66; for A15C U26A G38A A40U G50C C60G A70G it is at most 0.5; for A15G A42G it is 0.929.
As to A15C U59C, the yeast fitness is 0.741.
As for A15G C22U A70C, the yeast fitness is 0.594.
The figure for A15C C46U C66A is 0.55; for A15C G51C it is 0.504.
With A15C U19C A21G C34U U53C, the yeast fitness is at most 0.5.
As for A15C C22U A42U U47A, the yeast fitness amounted to 0.511.
Consider A15C C31G C33G, for which the yeast fitness is at most 0.5.
Consider A15C U28C, for which the yeast fitness came to 0.737.
On to A15G A37U C55U, for which the yeast fitness was 0.556.
The figure for A15G C27A G51C is at most 0.5; for A15C U19C it is 1.03; for A15C G18A C24G it is at most 0.5.
In the case of A15C C22G C33U U59G C62G it was 0.981.
The figure for A15C U16C A20C U54C A57G is at most 0.5.
Consider A15C G39A G56A, for which the yeast fitness was at most 0.5.
In the case of A15C U19C C46A U59A it was at most 0.5; in that of A15C C31G C33G C55U C61U, 0.504; in that of A15C C30G A37C, at most 0.5.
Regarding A15C C34U C55A, the yeast fitness was at most 0.5.
The figure for A15G A36C G50C is at most 0.5; for A15G A20G A40U it is 0.808; for A15C U28G A45G G51C it is 0.554.
In the case of A15G A43C G67U A70U it was at most 0.5; in that of A15C U28G C30G A40C A42U, at most 0.5.
The figure for A15C U19C A37C G51A is at most 0.5.
On to A15C U32C A36C A45C C60U, for which the yeast fitness was at most 0.5.
For A15C C34A C46U, the yeast fitness turned out to be 0.614.
The figure for A15G A45U C61G is 0.6; for A15G A65C A69U it is 0.705; for A15C G48C C66U G67C it is at most 0.5.
In the case of A15C U47A G68U it was 0.57; in that of A15C C29U C31U, at most 0.5.
For the variant A15C C22U, the yeast fitness came to 0.689.
With A15C U54C C66G, the yeast fitness is at most 0.5.
In the case of A15C G50C U64C it was 0.545.
Turning to A15C C24G A45G G52A C60A, the yeast fitness is at most 0.5.
The figure for A15C C24G A45G is at most 0.5.
The figure for A15C U26C G48C is at most 0.5.
The figure for A15C C33A C34U A36C is 0.604; for A15G A20C it is 0.779; for A15G A20U it is 1.06.
In the case of A15G A20G, the yeast fitness came out at 1.04.
The figure for A15C G38A is 0.581; for A15C U26C G67U A69G it is at most 0.5; for A15C C24A U32A C55U it is at most 0.5.
Consider A15G A36G U54A, for which the yeast fitness is at most 0.5.
The figure for A15C C24G A45G G56A A69C is at most 0.5; for A15C C34U A36G C55A it is at most 0.5; for A15C G48A C49U U64G C66U it is at most 0.5.
The figure for A15C U28A C30U C34G A43U is at most 0.5; for A15C U16C A37C A43C it is at most 0.5; for A15C G23C U64C A65G it is at most 0.5.
The figure for A15G C27U G44A G56C is at most 0.5.
Turning to A15C C22G U32C G41A, the yeast fitness was at most 0.5.
The figure for A15C C24U A42C is 0.62; for A15G A37U C61A it is at most 0.5.
The figure for A15C C24U G44A C55G is at most 0.5; for A15G A43G A57U it is 0.793; for A15G A20U C22U G38C it is at most 0.5.
The figure for A15G C27A C46U is 0.627.

The values above are taken from the RNAGym collection of RNA variant scans (doi:10.1126/science.aae0568).
